Data taken from ChEMBL document CHEMBL1129283, “New sigma and 5-HT1A receptor ligands: omega-(tetralin-1-yl)-n-alkylamine derivatives” (J Med Chem, 1996).
pKi: −log10 of the molar value.

Legend:
[1] = biological target: T1, 5-hydroxytryptamine receptor 1A (Rattus norvegicus, UniProt P19327); assay: Displacement of [3H]5-HT from rat hippocampal 5-hydroxytryptamine 1A receptor with 10e-6 M ketanserin; format: tissue-based, Hippocampus
T1 sequence (P19327 whole entry): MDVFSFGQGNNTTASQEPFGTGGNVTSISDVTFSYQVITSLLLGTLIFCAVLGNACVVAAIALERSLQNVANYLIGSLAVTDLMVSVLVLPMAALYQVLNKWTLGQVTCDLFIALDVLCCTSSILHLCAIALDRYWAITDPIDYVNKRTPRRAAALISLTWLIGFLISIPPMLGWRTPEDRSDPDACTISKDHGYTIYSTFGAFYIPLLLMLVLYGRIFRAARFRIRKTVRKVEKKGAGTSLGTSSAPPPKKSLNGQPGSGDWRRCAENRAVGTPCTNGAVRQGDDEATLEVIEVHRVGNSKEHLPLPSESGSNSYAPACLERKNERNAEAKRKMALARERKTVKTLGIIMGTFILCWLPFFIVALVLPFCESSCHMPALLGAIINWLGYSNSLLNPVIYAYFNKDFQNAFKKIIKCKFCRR
Outline: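 Rat hippocampal membranes, preincubated 15 min at 37 °C in 50 mM Tris-HCl pH 7.6. Assay buffer was 50 mM Tris-HCl with 4 mM CaCl2, 5.7 mM ascorbic acid and […], pH 7.6. Used 20 nM [3H]5-HT, 15 min at 37 °C, then filtration. IC50 from 2–3 experiments in triplicate (6–9 concentrations); Ki by Cheng–Prusoff.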

[2] = biological target: Sigma non-opioid intracellular receptor 1 (Rattus norvegicus, UniProt Q9R0C9); assay: Inhibitory activity against Sigma opioid receptor type 1 isolated from whole rat membranes using [3H](+)-pentazocine as radioligand.
Outline: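 Membranes came from male Sprague–Dawley rat whole brain minus cerebellum and pons-medulla, in 50 mM Tris-HCl pH 7.8, washed four times. Incubated with [3H]-(+)-pentazocine 120 min at 25 °C, then filtered on polyethylenimine-soaked filters. Nonspecific binding was set with 10 µM haloperidol. IC50 from 2–3 experiments in triplicate (6–9 concentrations); Ki by Cheng–Prusoff.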

[3] = Selectivity for 5-hydroxytryptamine 1A and sigma receptors; parameters: reference not given here
Cavia porcellus = organism: Cavia porcellus; assay: Selectivity for PCP and sigma receptors

Chain of Sigma non-opioid intracellular receptor 1 (Q9R0C9 whole entry): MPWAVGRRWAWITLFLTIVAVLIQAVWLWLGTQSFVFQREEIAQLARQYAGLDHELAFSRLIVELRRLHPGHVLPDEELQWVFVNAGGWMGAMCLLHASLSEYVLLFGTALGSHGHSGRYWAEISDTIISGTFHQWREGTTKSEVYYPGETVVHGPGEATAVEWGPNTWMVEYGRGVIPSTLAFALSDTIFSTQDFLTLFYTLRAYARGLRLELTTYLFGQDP

Molecule `COc1cccc2c1CCCC2CCCN1CCN(C2CCCCC2)CC1` (stereo unspecified) has a pKi [1] of 7.54 and a pKi [2] of 7.15.
For `COc1cccc2c1CCCC2CCCN1CCNCC1` (stereo unspecified), the pKi [1] was < 5.84.
Work on `COc1cccc2c1CCCC2CCCNCCC1CCCc2ccccc21` (stereo unspecified) yielded a pKi [1] of 7.64.
`C1=C(CCCN2CCN(Cc3ccccc3)CC2)c2ccccc2CC1` gave a pKi [1] of 6.67.
For `COc1cccc2c1CCCC2CCCNCCNc1ccccc1` (stereo unspecified), the pKi [1] was 7.85, the Selectivity [3] was 0.05 and the Selectivity (Cavia porcellus) was 8.
Molecule `COc1cccc2c1CCCC2CCCCN1CCN(C2=NCCCC2)CC1` (stereo unspecified) has a pKi [1] of 7.43 and a pKi [2] of 6.40.
With `COc1cccc2c1CCCC2CCCN1CCN(Cc2ccccc2)CC1` (stereo unspecified) the pKi [1] was 8.44 and the pKi [2] was 7.59.
For `c1ccc2c(c1)CCCC2CCCN1CCN(C2=NCCCC2)CC1` (stereo unspecified), the pKi [1] was 7.35, the pKi [2] was 6.95 and the Selectivity [3] was 1.
`COc1cccc2c1CCCC2CCCNCCc1ccccc1` (stereo unspecified) showed a pKi [1] of 7.50.
In the case of `COc1ccc2c(c1)C(CCCN1CCNCC1)CCC2` (stereo unspecified), the pKi [1] was < 5.84.
With `COc1cccc2c1CCC=C2CCCN1CCN(Cc2ccccc2)CC1` the Selectivity [3] was > 10.
In the case of `COc1cccc2c1CCCC2CCCNCCCc1ccccc1` (stereo unspecified), the pKi [1] was 8.36.
With `COc1ccc2c(c1)C(CCCN1CCN(C3=NCCCC3)CC1)CCC2` (stereo unspecified) the pKi [1] was 6.38 and the Selectivity [3] was 14.
